Tests used:
[1] = target: Serotonin 2 (5-HT2) receptor (Rattus norvegicus, UniProt P30994+P08909+P14842); assay: Compound is evaluated for binding affinity towards 5-hydroxytryptamine 2 receptor using [3H]ketanserin in rat brain; format: tissue-based
Method in brief: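 Contract radioligand competition binding. Sources: 5-HT1 and 5-HT1A in rat brain cortex; 5-HT2 and σ2 in rat brain; σ in guinea pig brain; D2, rhD2 and rhD3 in CHO cells with [³H]spiperone; H1 in guinea pig lung with [³H]pyrilamine. Inhibition constants reported; no constant given where inhibition at 10 µM was below 50%.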

[2] = target: T1, Adrenergic receptor alpha-2 (Rattus norvegicus, UniProt P22086+P19328+P22909); assay: Displacement of clonidine from Alpha-2 adrenergic receptor in rat brain cortex; format: tissue-based
T1 sequence (P22086 whole entry): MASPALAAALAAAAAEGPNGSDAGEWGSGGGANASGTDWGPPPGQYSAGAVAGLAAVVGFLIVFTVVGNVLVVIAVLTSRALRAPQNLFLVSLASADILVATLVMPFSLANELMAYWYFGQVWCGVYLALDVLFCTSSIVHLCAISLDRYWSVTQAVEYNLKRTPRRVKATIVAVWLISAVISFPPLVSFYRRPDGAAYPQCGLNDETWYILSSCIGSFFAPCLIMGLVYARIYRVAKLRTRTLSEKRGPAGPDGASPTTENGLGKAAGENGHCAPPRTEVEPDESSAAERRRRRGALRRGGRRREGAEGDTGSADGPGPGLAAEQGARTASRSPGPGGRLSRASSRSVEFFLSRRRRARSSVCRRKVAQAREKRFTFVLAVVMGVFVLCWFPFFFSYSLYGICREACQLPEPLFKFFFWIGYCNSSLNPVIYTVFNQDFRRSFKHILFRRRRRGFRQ
T1 sequence (P19328 whole entry): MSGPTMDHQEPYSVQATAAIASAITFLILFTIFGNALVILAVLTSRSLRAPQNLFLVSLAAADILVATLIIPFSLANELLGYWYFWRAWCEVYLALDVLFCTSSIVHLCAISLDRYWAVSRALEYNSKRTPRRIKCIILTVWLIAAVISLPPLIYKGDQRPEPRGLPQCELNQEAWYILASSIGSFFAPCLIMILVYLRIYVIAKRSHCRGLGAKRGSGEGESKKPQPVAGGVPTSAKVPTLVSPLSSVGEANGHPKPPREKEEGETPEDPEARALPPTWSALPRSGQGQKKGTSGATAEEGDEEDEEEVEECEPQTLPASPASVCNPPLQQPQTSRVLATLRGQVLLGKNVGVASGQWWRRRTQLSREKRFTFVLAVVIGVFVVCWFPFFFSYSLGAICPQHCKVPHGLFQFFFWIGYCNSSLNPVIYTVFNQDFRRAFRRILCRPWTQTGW
T1 sequence (P22909 whole entry): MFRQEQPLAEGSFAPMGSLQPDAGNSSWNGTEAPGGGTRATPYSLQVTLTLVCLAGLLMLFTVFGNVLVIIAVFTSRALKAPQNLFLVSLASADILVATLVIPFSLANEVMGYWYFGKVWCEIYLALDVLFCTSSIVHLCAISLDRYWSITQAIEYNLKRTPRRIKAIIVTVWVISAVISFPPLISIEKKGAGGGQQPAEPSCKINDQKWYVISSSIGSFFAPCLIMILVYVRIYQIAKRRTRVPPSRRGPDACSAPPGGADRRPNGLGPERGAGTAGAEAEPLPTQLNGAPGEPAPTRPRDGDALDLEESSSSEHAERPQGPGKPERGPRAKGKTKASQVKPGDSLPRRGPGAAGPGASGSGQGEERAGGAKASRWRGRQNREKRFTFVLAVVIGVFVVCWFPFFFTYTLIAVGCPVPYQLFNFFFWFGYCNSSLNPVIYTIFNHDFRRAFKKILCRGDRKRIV
Method in brief: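 α2 competition binding run in triplicate with 1 nM [³H]clonidine plus 10 mM MgCl₂ in Tris pH 7.4, 30 min at room temperature. Test compounds at 1-100 µM. Nonspecific binding defined with 10 µM clonidine. Membranes collected on GF/B filters and washed twice with cold Tris. Protein 300-400 µg per assay. Ki given as mean ± SEM of 3-6 experiments.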

D(3) dopamine receptor = D(3) dopamine receptor (Homo sapiens, UniProt P35462); assay: Compound is evaluated for binding affinity towards recombinant human Dopamine receptor D3 using [3H]spiperone in CHO cells at 10 uM; format: cell-based
Method in brief: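 Single-concentration screen at 10 µM in contract radioligand binding assays. Records whether inhibition of specific radioligand binding stayed below 50%.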

D(2) dopamine receptor = D(2) dopamine receptor (Homo sapiens, UniProt P14416); assay: Compound is evaluated for binding affinity towards Dopamine receptor D2 using [3H]spiperone in CHO cells at 10 uM; format: cell-based
[3] = target: T2, Alpha-2A adrenergic receptor (Homo sapiens, UniProt P08913); assay: Compound is evaluated for binding affinity towards Alpha-2A adrenergic receptor using [3H]MK912
T2 sequence (P08913 whole entry): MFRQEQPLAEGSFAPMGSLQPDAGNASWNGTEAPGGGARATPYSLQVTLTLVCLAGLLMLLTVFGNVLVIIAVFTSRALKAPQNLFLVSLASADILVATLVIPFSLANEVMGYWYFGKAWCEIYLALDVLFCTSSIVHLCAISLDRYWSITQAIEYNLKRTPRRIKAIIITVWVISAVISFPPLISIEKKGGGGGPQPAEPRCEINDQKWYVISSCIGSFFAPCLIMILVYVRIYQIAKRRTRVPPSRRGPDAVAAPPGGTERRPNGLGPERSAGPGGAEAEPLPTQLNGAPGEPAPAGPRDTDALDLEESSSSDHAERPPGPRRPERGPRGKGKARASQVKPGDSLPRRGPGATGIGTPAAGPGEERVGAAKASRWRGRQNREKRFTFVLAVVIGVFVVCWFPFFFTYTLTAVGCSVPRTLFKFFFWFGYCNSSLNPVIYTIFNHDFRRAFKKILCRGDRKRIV

[4] = target: T3, Alpha-2B adrenergic receptor (Homo sapiens, UniProt P18089); assay: Compound is evaluated for binding affinity towards Alpha-2B adrenergic receptor using [3H]yohimbine
T3 sequence (P18089 whole entry): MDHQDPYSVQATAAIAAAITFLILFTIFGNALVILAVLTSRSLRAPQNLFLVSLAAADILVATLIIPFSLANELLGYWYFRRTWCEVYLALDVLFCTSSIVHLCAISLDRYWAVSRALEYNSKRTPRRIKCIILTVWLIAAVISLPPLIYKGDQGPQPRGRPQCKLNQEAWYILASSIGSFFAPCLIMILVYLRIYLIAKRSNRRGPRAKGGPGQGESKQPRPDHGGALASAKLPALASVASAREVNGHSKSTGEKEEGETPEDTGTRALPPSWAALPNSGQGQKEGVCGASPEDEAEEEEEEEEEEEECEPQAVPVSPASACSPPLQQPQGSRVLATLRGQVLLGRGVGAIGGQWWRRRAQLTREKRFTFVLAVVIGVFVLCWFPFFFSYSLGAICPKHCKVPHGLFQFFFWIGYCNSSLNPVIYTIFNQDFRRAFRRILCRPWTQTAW

D(3) dopamine receptor, sequence (P35462 whole entry): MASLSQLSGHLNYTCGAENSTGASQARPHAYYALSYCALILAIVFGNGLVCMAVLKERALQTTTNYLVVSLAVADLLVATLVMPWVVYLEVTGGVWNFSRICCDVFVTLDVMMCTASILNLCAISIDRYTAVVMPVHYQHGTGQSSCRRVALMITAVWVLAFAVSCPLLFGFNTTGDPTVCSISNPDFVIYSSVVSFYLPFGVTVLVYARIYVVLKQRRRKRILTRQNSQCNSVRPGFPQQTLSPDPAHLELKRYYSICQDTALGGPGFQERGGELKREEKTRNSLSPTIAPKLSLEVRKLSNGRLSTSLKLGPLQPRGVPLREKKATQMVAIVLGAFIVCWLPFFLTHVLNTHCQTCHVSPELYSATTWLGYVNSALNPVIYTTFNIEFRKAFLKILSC
D(2) dopamine receptor, sequence (P14416 whole entry): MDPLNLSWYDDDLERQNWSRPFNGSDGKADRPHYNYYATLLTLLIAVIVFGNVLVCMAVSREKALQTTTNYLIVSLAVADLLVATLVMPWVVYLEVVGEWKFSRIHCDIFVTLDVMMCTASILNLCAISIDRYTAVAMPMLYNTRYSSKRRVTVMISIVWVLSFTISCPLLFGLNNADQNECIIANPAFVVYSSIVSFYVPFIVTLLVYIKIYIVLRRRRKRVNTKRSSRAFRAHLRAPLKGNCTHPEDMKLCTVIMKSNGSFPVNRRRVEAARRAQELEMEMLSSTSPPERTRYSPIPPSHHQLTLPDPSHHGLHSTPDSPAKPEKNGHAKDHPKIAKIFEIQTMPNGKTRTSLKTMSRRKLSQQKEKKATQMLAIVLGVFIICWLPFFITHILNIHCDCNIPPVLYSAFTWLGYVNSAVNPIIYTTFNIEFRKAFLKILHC

Ki [3] [nM]	Structure (SMILES)	Ki [1] [nM]	Ki [2] [µM]	inhibition (D(3) dopamine receptor) [%]	inhibition (D(2) dopamine receptor) [%]	Ki [4] [nM]
	Oc1nc2ccccc2c2ncc(CN3CCN(c4ccccc4Cl)CC3)n12	114	2.72	< 50		
	COc1ccccc1N1CCN(CC2CN=C3c4ccccc4N=C(SC)N32)CC1 (configuration not stated)	168				
	COc1ccccc1N1CCN(Cc2cnc3c4ccccc4nc(O)n23)CC1	514	7.83	< 50	< 50	
	COc1ccccc1N1CCN(Cc2cn3c(O)nc4ccccc4c3n2)CC1	3580	6.76	< 50	< 50	
3000	COc1ccccc1N1CCN(C[C@@H]2CN=C3c4ccccc4N=C(SC)N32)CC1					
872	COc1ccccc1N1CCN(C[C@H]2CN=C3c4ccccc4N=C(SC)N32)CC1					376
444	COc1ccccc1N1CCN(C[C@H]2CN=C3c4ccccc4NC(=O)N32)CC1					116
	COc1ccccc1N1CCN(C[C@@H]2CN=C3c4ccccc4NC(=O)N32)CC1					9300

Structure (SMILES)	Ki [3] [nM]	Ki [1] [nM]	Ki [2] [µM]	inhibition (D(3) dopamine receptor) [%]	inhibition (D(2) dopamine receptor) [%]	Ki [4] [nM]
COc1ccccc1N1CCN(CC2CN3C(=O)Nc4ccccc4C3=N2)CC1 (configuration not stated)	547	369			< 50	253
